In brackets after ≈: the same amount, converted by molar mass.
Assays:
Pseudomonas aeruginosa = test: Antimicrobial activity against Pseudomonas aeruginosa after 18 to 24 hrs in aerobic condition by two-fold serial dilutions method; format: functional
In short: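 Colonies grown overnight (~16 h) in Mueller-Hinton broth at 37 °C, 200 rpm, diluted 1/100 and grown to log phase (OD600 ~0.6), then diluted to ~10^5 bacteria/mL. Exposed to 0 to 500 µM in 1:2 series (0.2% DMSO final control), aerobic, 37 °C, 18–24 h. OD600 read; MIC = lowest concentration without visible growth; n = 3.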

Staphylococcus aureus = test: Antimicrobial activity against methicillin-resistant Staphylococcus aureus after 18 to 24 hrs in aerobic condition by two-fold serial dilutions method; format: functional
In short: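 Strains grown on LB at 37 °C aerobically, then in Mueller-Hinton broth overnight at 200 rpm and brought to log phase (OD600 ~0.6). About 10^5 bacteria/mL exposed to two-fold serial dilutions 0–500 µM, DMSO 0.2% final as control. Aerobic incubation at 37 °C for 18–24 h; OD600 read; MIC = lowest concentration inhibiting visible growth. n = 3.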

IMR-90 = test: Cytotoxicity against human IMR90 cells assessed as reduction in cell viability after 48 hrs by Resazurin dye-based assay; conditions: for IC50: Homo sapiens, IMR-90, 48 h; for Activity: human, imr-90, 48 h
In short: (§1)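 Normal human lung epithelial (BEAS-2B) and lung fibroblast (IMR-90) cells were grown in DMEM with 10% FCS. Cells were seeded at ~10^4/well, grown to confluence (48–72 h), then exposed to increasing concentrations for 48 h at 37 °C, 5% CO2, with 0.2% DMSO as control. Resazurin was added for 4 h and fluorescence read at 530/590 nm. Viability was normalized to DMSO wells and IC50 calculated.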

BEAS-2B = test: Cytotoxicity against human BEAS2B cells assessed as reduction in cell viability after 48 hrs by Resazurin dye-based assay; conditions: for IC50: Homo sapiens, BEAS-2B; for Activity: human, beas-2b; in short: as §1

Row | SMILES | MIC (Pseudomonas aeruginosa) | MIC (Staphylococcus aureus) | IC50 (IMR-90) | Activity (IMR-90) | IC50 (BEAS-2B) | Activity (BEAS-2B)
1 | O=C1/C(=C/c2ccc(O)cc2)Oc2cc(O)cc(O)c21 | > 500 µM | 62.5 to 125 µM (≈ 16.9 to 33.8 µg/mL) | – | – | – | –
2 | CCCCc1ccc(/C=C2\Oc3cc(O)cc(O)c3C2=O)cc1 | > 500 µM | 15.6 to 31.2 µM (≈ 4.84 to 9.7 µg/mL) | 80 µM | Dose-dependent effect | 90 µM | Dose-dependent effect
3 | O=C1/C(=C/c2cccc(O)c2)Oc2cc(O)ccc21 | > 500 µM | > 500 µM | – | – | – | –
4 | O=C(O)c1ccc(/C=C2\Oc3c(O)cccc3C2=O)cc1 | > 500 µM | > 500 µM | – | – | – | –
5 | CC(C)(C)c1ccc(/C=C2\Oc3cccc(O)c3C2=O)cc1 | > 500 µM | > 500 µM | – | – | – | –
6 | O=C1/C(=C/c2ccc(O)c(O)c2)Oc2cccc(O)c21 | > 500 µM | 125 to 250 µM (≈ 33.8 to 67.6 µg/mL) | – | – | – | –
7 | O=C1/C(=C/c2ccc(O)cc2)Oc2ccccc21 | > 500 µM | > 500 µM | – | – | – | –
8 | CN1CCN(c2ccc(/C=C3\Oc4cc(O)ccc4C3=O)cc2)CC1 | > 500 µM | > 500 µM | – | – | – | –
9 | O=C1/C(=C/c2ccc(O)c(O)c2)Oc2c(O)cccc21 | > 500 µM | 125 to 250 µM (≈ 33.8 to 67.6 µg/mL) | – | – | – | –
10 | O=C1/C(=C/c2ccccc2)Oc2cccc(O)c21 | > 500 µM | > 500 µM | – | – | – | –
11 | O=C1/C(=C/c2ccc(O)cc2)Oc2cc(O)ccc21 | > 500 µM | > 500 µM | – | – | – | –
12 | CCCCc1ccc(/C=C2\Oc3cccc(O)c3C2=O)cc1 | > 500 µM | > 500 µM | – | – | – | –
13 | O=C1/C(=C/c2cccc(O)c2)Oc2cc(O)cc(O)c21 | > 500 µM | 125 to 250 µM (≈ 33.8 to 67.6 µg/mL) | – | – | – | –
14 | CCCCc1ccc(/C=C2\Oc3cc(OC)cc(OC)c3C2=O)cc1 | > 500 µM | > 500 µM | – | – | – | –
15 | CCc1ccc(/C=C2\Oc3cccc(O)c3C2=O)cc1 | > 500 µM | 62.5 to 125 µM (≈ 16.6 to 33.3 µg/mL) | – | – | – | –
16 | CC(C)c1ccc(/C=C2\Oc3cccc(O)c3C2=O)cc1 | > 500 µM | > 500 µM | – | – | – | –

Row | SMILES | MIC (Pseudomonas aeruginosa) | MIC (Staphylococcus aureus) | IC50 (IMR-90) | Activity (IMR-90) | IC50 (BEAS-2B) | Activity (BEAS-2B)
17 | O=C1/C(=C/c2ccccc2)Oc2c(O)cccc21 | > 500 µM | > 500 µM | – | – | – | –
18 | O=C1/C(=C/c2ccc(O)cc2)Oc2cccc(O)c21 | > 500 µM | 125 to 250 µM (≈ 31.8 to 63.6 µg/mL) | – | – | – | –
19 | COc1ccc(/C=C2\Oc3cc(OC)cc(OC)c3C2=O)c(OC)c1 | > 500 µM | > 500 µM | – | – | – | –
20 | O=C1/C(=C/c2ccccc2)Oc2ccccc21 [(Z)-AURONE] | > 500 µM | > 500 µM | – | – | – | –
21 | Cc1ccc(/C=C2\Oc3cccc(O)c3C2=O)c(C)c1 | > 500 µM | > 500 µM | – | – | – | –
22 | O=C1/C(=C/c2cccc(O)c2O)Oc2c(O)cccc21 | > 500 µM | 250 µM (≈ 67.6 µg/mL) | – | – | – | –
23 | COc1cc(OC)c2c(c1)O/C(=C\c1ccc(C)cc1C)C2=O | > 500 µM | > 500 µM | – | – | – | –
24 | O=C1/C(=C/c2ccccc2O)Oc2cc(O)ccc21 | > 500 µM | > 500 µM | – | – | – | –
25 | O=C1/C(=C/c2ccc(C3CCCCC3)cc2)Oc2cc(O)cc(O)c21 | > 500 µM | 7.8 µM (≈ 2.62 µg/mL) | 31 µM | Dose-dependent effect | 33 µM | Dose-dependent effect
26 | COc1ccc2c(c1)O/C(=C\c1ccc(OC)c(OC)c1)C2=O | > 500 µM | > 500 µM | – | – | – | –
27 | COc1cc(OC)c(/C=C2\Oc3cccc(O)c3C2=O)c(OC)c1 | > 500 µM | 250 µM (≈ 82.1 µg/mL) | – | – | – | –
28 | O=C1/C(=C/c2cc(O)c(O)c(O)c2)Oc2c(O)cccc21 | > 500 µM | 125 to 250 µM (≈ 35.8 to 71.6 µg/mL) | – | – | – | –
29 | CN1CCN(c2ccc(/C=C3\Oc4cccc(O)c4C3=O)cc2)CC1 | > 500 µM | > 500 µM | – | – | – | –
30 | COc1cc(OC)c2c(c1)O/C(=C\c1ccccc1O)C2=O | > 500 µM | > 500 µM | – | – | – | –
31 | COc1cccc(OC)c1/C=C1\Oc2cccc(O)c2C1=O | > 500 µM | 250 µM (≈ 74.6 µg/mL) | – | – | – | –
